Experimental data published in ChEMBL document CHEMBL1122788, “Quantitative relationships between alpha-adrenergic activity and binding affinity of alpha-adrenoceptor agonists and antagonists” (J Med Chem, 1984).
Blank lines part the entries; values can stand above or below the molecule they belong to.

Tests used:
Rattus norvegicus [1] = test: Hypertensive activity (increase in arterial pressure to 60 mmHg)) after i.v. administration to pithed rats.
Rattus norvegicus [2] = test: Hypotensive activity (25% decrease in arterial pressure) after i.v. administration to anesthetized normotensive rats.
[3] = molecular target: T1, Adrenergic receptor alpha-2 (Rattus norvegicus, UniProt P22086+P19328+P22909); test: Binding affinity against Alpha-2 adrenergic receptor is the ability to inhibit the specific [3H]clonidine binding (0.4 nM) to rat isolated brain membranes by 50% was reported; 2.5*10e-9; format: tissue-based, Membrane
T1 sequence (P22086 whole entry): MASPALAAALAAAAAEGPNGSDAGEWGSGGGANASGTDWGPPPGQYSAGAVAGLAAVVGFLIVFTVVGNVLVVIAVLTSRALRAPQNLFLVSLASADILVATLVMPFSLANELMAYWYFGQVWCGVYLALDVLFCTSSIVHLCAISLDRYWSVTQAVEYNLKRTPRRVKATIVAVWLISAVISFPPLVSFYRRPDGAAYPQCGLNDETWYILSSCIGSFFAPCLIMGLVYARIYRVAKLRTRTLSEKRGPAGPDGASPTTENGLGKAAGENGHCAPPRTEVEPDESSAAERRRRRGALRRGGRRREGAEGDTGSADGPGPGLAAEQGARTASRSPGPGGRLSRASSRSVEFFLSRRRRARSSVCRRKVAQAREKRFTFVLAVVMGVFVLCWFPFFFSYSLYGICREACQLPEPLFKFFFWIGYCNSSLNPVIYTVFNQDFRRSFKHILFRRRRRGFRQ
T1 sequence (P19328 whole entry): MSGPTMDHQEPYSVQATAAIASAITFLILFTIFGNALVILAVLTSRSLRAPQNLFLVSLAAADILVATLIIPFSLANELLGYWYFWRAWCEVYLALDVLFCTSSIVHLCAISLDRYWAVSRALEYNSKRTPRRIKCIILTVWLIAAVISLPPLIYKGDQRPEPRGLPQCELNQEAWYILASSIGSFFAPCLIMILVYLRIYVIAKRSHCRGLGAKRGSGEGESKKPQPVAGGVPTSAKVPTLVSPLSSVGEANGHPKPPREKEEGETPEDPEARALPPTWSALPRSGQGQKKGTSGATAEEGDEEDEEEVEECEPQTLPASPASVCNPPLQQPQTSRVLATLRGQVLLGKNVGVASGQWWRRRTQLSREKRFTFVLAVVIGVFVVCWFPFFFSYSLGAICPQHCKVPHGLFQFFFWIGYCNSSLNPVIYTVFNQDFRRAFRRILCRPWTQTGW
T1 sequence (P22909 whole entry): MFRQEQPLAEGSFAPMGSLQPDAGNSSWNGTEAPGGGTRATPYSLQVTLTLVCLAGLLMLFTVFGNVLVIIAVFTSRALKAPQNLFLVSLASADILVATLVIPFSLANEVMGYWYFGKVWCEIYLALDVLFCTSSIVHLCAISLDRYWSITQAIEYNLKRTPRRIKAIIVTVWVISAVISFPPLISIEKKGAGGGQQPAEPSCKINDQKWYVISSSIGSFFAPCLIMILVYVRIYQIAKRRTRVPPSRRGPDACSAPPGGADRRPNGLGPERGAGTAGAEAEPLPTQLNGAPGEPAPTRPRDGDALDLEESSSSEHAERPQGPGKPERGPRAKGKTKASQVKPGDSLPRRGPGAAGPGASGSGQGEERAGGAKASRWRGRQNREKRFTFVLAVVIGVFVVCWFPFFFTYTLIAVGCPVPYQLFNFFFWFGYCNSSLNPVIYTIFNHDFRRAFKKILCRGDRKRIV

[4] = molecular target: T2, Adrenergic receptor alpha-1 (Rattus norvegicus, UniProt P15823+P23944+P43140); test: Binding affinity against alpha-1 adrenergic receptor is the ability to inhibit the specific [3H]prazosin binding (0.2 nM) to rat isolated brain membranes by 50% was reported; 6.6*10e-7; format: tissue-based, Membrane
T2 sequence (P15823 whole entry): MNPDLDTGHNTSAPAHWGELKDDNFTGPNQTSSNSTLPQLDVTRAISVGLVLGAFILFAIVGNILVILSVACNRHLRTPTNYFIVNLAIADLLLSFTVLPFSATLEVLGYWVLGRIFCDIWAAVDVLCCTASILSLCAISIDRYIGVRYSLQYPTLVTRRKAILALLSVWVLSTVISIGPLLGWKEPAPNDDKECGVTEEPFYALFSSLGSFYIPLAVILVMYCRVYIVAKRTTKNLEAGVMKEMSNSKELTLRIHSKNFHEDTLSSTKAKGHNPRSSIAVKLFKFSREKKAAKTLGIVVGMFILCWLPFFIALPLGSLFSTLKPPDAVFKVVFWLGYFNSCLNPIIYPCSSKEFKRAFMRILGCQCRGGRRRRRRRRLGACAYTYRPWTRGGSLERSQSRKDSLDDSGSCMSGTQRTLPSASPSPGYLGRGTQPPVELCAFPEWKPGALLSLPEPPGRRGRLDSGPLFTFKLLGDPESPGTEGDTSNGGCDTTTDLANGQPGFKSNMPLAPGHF
T2 sequence (P23944 whole entry): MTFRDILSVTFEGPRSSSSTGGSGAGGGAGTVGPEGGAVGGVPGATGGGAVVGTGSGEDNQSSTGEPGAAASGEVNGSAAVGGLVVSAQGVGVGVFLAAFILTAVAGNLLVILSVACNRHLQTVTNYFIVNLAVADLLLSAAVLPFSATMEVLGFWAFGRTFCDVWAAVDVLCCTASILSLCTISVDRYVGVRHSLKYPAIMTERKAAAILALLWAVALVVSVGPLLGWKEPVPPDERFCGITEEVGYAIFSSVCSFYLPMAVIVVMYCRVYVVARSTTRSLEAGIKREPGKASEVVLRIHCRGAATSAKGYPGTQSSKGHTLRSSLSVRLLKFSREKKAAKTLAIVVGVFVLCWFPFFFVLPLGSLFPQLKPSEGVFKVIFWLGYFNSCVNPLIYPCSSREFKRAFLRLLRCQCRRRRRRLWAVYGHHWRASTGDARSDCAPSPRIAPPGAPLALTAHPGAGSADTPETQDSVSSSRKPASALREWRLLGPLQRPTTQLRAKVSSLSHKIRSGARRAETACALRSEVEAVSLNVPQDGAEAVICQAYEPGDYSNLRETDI
T2 sequence (P43140 whole entry): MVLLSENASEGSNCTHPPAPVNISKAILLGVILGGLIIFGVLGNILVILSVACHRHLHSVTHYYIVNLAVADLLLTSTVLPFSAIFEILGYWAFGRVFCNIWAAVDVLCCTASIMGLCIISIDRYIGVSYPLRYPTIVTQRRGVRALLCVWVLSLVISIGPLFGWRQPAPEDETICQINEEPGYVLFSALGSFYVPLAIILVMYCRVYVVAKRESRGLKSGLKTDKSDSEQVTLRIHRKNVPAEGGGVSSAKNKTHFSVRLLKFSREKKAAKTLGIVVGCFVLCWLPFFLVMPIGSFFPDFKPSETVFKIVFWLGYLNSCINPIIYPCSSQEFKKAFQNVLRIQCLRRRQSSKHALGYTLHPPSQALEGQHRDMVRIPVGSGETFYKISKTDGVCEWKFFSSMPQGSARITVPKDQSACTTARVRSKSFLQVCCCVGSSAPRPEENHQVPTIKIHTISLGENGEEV
How it was run: (§1)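 Brain membranes were prepared from male Wistar rats (200–250 g, cerebellum removed) in ice-cold 50 mmol/L Tris-HCl, pH 7.7, with two 50000g spins, and used at 1 mg/mL protein (Lowry). […] Bound label was collected by vacuum filtration and counted. IC50 came from log probit analysis.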

[5] = molecular target: T2, Adrenergic receptor alpha-1; test: Binding affinity against alpha-1 adrenergic receptor is the ability to inhibit the specific [3H]prazosin binding (0.2 nM) to rat isolated brain membranes by 50% was reported; 6.5*10e-5; set-up: species or system Membrane
[6] = molecular target: T1, Adrenergic receptor alpha-2; test: Binding affinity against Alpha-2 adrenergic receptor is the ability to inhibit the specific [3H]-clonidine binding (0.4 nM) to rat isolated brain membranes by 50% was reported; 1*10e-6; format: tissue-based, Membrane
How it was run: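 Whole rat brain (minus cerebellum) from male Wistar rats (200–250 g), homogenized in ice-cold 50 mM Tris-HCl pH 7.7 and washed twice at 50000g. […] Bound ligand was collected by rapid filtration and counted. IC50 was derived by log-probit analysis.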

[7] = molecular target: T2, Adrenergic receptor alpha-1; test: Binding affinity against alpha-1 adrenergic receptor is the ability to inhibit the specific [3H]prazosin binding (0.2 nM) to rat isolated brain membranes by 50% was reported; 1.6*10e-6; format: tissue-based, Membrane
How it was run: as §1

[8] = molecular target: T1, Adrenergic receptor alpha-2; test: Binding affinity against Alpha-2 adrenergic receptor is the ability to inhibit the specific [3H]clonidine binding (0.4 nM) to rat isolated brain membranes by 50% was reported; 3.0*10e-8; format: tissue-based, Membrane
[9] = molecular target: T1, Adrenergic receptor alpha-2; test: Antagonist activity against B-HT 933-induced alpha-2-adrenoceptor-mediated vasoconstriction in pithed normotensive rats; format: functional
[10] = molecular target: T1, Adrenergic receptor alpha-2; test: Inhibition of specific [3H]clonidine binding (0.4 nM) to rat brain membranes alpha2 adrenoceptor; format: cell membranes, Membrane
[11] = molecular target: Adrenergic receptor alpha-2 (Homo sapiens) (UniProt P08913+P18825+P18089); conditions: Oryctolagus cuniculus
[12] = molecular target: T1, Adrenergic receptor alpha-2; test: Inhibition of specific [3H]-clonidine binding (0.4 nM) to rat brain membranes alpha-2 adrenoceptor; 2.8*10e-7; format: cell membranes, Membrane

Compound: CC(Oc1c(Cl)cccc1Cl)C1=NCCN1 (stereo unspecified) [LOFEXIDINE]
pC60 (Rattus norvegicus [1]): 1.99 uM kg-1
pC25 (Rattus norvegicus [2]): 2.09 uM kg-1
IC50 [3]: 2.5 nM
IC50 [4]: 660 nM

Compound: Cn1cc2c(NC3=NCCN3)cccc2n1 [INDANIDINE]
IC50 [5]: 65 µM
IC50 [6]: 1000 nM
pC60 (Rattus norvegicus [1]): -0.24 uM kg-1

Compound: c1ccc(CC2=NCCN2)cc1 [TOLAZOLINE]
pA2 [9]: 5.82
pC30 [11]: 6.15
IC50 [12]: 280 nM

Second part, led by results:

IC50 [7]: 1.6 µM
IC50 [8]: 30 nM
Compound: c1ccc2c(c1)CCCC2C1=NCCN1 (stereo unspecified) [TETRAHYDROZOLINE]
pC60 (Rattus norvegicus [1]): 0.9 uM kg-1
pC25 (Rattus norvegicus [2]): -0.16 uM kg-1

pA2 [9]: 6.23
IC50 [10]: 140 nM
Compound: c1ccc2c(c1)OCC(CN1CCCCC1)O2 (stereo unspecified) [PIPEROXAN]
